Laboratory results reported in ChEMBL document CHEMBL1221219, “Selective blockade of 2-arachidonoylglycerol hydrolysis produces cannabinoid behavioral effects” (Nat Chem Biol, 2009).
Active and inactive are the calls of the source. The rule behind the calls is not given here.

Tests used:
Mus musculus [1] = experiment: Inhibition of ABHD12 in C57B1/6J mouse brain membrane at 16 mg/kg, ip after 4 hrs by competitive activity-based protein profiling-MudPIT method; assay type: functional, organism-based; parameters: dose 16 mg/kg
Method in brief: (§1)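 Mice were dosed 16 mg kg^-1 i.p. or vehicle and killed at 4 h. Brain membrane proteomes were labelled with FP-biotin, avidin-enriched, trypsin-digested on bead, analysed by multidimensional LC-MS and identified by SEQUEST.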

Mus musculus [2] = experiment: Inhibition of BAT5 in C57B1/6J mouse brain membrane at 16 mg/kg, ip after 4 hrs by competitive activity-based protein profiling-MudPIT method; assay type: functional, organism-based; parameters: dose 16 mg/kg; method in brief: as §1
Mus musculus [3] = experiment: Inhibition of FAAH in intraperitoneally dosed C57B1/6J mouse brain membrane after 4 hrs by competitive activity-based protein profiling method; assay type: functional, organism-based
Method in brief: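 Male C57Bl/6J mice (6-8 weeks, 20-26 g) given inhibitor i.p. in 4:1 v/v PEG300:Tween80 at 4 ul g^-1 (4-40 mg kg^-1); vehicle controls. Brain membrane proteomes (1 mg ml^-1 in PBS) labelled with FP-rhodamine (2 μM) for 30 min at room temperature. Readout by SDS-PAGE and in-gel fluorescence scanning, compared with vehicle.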

Mus musculus [4] = experiment: Change in palmitic acid in intraperitoneally dosed C57B1/6J mouse brain by LC-MS; assay type: functional, organism-based
Method in brief: (§2)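 Male C57Bl/6J mice given 4, 8, 16 or 40 mg kg^-1 i.p. in 4:1 PEG300:Tween80 at 4 μl g^-1, or vehicle, and killed after 4 h. Whole-brain lipids were quantified by LC-MS.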

[5] = molecular target: T1, Fatty-acid amide hydrolase 1 (Mus musculus) (UniProt O08914); conditions: C57B1/6J, Brain, Membrane, 10 uM
T1 sequence (whole entry): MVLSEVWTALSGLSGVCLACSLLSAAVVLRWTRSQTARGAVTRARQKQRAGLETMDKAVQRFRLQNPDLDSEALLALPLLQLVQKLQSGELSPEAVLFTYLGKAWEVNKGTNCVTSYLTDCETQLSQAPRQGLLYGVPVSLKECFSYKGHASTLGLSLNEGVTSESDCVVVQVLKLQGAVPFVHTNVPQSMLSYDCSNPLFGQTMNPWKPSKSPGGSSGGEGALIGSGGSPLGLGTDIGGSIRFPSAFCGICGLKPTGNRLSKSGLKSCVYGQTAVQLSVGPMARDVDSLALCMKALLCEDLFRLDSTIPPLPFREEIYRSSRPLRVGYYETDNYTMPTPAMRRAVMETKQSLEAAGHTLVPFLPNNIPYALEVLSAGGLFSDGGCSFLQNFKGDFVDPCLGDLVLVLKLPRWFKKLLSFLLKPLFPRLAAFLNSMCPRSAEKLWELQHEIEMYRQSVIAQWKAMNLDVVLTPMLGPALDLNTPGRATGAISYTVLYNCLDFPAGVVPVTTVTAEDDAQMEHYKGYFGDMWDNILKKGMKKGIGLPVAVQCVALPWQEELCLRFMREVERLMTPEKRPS

Mus musculus [6] = experiment: Inhibition of PAFAH-1Bg in C57B1/6J mouse brain membrane at 16 mg/kg, ip after 4 hrs by competitive activity-based protein profiling-MudPIT method; assay type: functional, organism-based; parameters: dose 16 mg/kg
Method in brief: (§3)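 After i.p. dosing in 4:1 PEG300:Tween80, male C57Bl/6J mice were killed at 4 h. Brain membrane proteomes from treated and vehicle mice were labelled with FP-biotin. Labelled proteins were enriched on avidin, digested on-bead with trypsin and analysed by multidimensional LC-MS. Proteins were identified by SEQUEST, and dosed samples were compared with vehicle.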

[7] = molecular target: T2, Cytosolic phospholipase A2 (Homo sapiens) (UniProt P47712); experiment: Inhibition of recombinant cPLA2 4a expressed in HEK293 cells at 20 uM by FP-rhodamine labeling method; assay type: cell-based
T2 sequence (whole entry): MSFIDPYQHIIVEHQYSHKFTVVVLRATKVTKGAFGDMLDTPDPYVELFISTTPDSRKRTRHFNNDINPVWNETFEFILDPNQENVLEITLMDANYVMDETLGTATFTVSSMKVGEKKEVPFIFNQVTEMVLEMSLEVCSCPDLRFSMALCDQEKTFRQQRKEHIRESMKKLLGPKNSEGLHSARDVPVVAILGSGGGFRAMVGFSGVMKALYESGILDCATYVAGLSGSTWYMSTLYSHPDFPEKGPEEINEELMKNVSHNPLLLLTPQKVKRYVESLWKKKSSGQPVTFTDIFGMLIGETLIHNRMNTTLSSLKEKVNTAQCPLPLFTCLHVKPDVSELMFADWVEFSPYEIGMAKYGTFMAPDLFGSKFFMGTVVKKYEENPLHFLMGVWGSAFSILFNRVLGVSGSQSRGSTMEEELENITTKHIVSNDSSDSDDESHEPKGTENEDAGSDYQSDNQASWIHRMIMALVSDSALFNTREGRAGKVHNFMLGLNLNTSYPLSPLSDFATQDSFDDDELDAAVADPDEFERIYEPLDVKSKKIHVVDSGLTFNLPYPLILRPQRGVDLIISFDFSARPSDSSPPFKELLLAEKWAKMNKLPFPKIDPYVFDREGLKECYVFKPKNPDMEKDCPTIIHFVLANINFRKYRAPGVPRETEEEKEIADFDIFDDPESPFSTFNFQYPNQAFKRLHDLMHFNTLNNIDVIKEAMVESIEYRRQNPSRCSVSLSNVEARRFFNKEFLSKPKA

[8] = molecular target: T3, Fatty-acid amide hydrolase 1 (Mus musculus, UniProt O08914); experiment: Inhibition of FAAH in C57B1/6J mouse brain membrane after 20 mins by using oleamide as a substrate by LC-MS method; assay type: cell membranes
T3 sequence (O08914 whole entry): T1 sequence (whole entry)
Method in brief: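 Mouse brain membrane proteome pre-incubated with inhibitor for 30 min at 37°C, then oleamide (FAAH substrate) added. Hydrolysis quantified by an LC-MS substrate assay.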

Mus musculus [9] = experiment: Inhibition of TPP2 in C57B1/6J mouse brain membrane at 16 mg/kg, ip after 4 hrs by competitive activity-based protein profiling-MudPIT method; assay type: functional, organism-based; parameters: dose 16 mg/kg; method in brief: as §3
Mus musculus [10] = experiment: Inhibition of AARE in C57B1/6J mouse brain membrane at 16 mg/kg, ip after 4 hrs by competitive activity-based protein profiling-MudPIT method; assay type: functional, organism-based; parameters: dose 16 mg/kg; method in brief: as §1
Mus musculus [11] = experiment: Inhibition of FAS in C57B1/6J mouse brain membrane at 16 mg/kg, ip after 4 hrs by competitive activity-based protein profiling-MudPIT method; assay type: functional, organism-based; parameters: dose 16 mg/kg; method in brief: as §3
Mus musculus [12] = experiment: Change in mono-oleoylglycerol levels in intraperitoneally dosed C57B1/6J mouse brain by LC-MS; assay type: functional, organism-based; method in brief: as §2
Mus musculus [13] = experiment: Inhibition of LPL1 in C57B1/6J mouse brain membrane at 16 mg/kg, ip after 4 hrs by competitive activity-based protein profiling-MudPIT method; assay type: functional, organism-based; parameters: dose 16 mg/kg; method in brief: as §3
Mus musculus [14] = experiment: Inhibition of ABHD11 in C57B1/6J mouse brain membrane at 16 mg/kg, ip after 4 hrs by competitive activity-based protein profiling-MudPIT method; assay type: functional, organism-based; parameters: dose 16 mg/kg; method in brief: as §1
Mus musculus [15] = experiment: Inhibition of ACOT1 in C57B1/6J mouse brain membrane at 16 mg/kg, ip after 4 hrs by competitive activity-based protein profiling-MudPIT method; assay type: functional, organism-based; parameters: dose 16 mg/kg; method in brief: as §1
[16] = molecular target: Cannabinoid receptor 2 (Homo sapiens) (UniProt P34972); experiment: Displacement of [3H]CP-55940 from CB2 expressed in CHO cells after 90 mins by liquid scintillation; assay type: cell-based
Sequence of Cannabinoid receptor 2 (Homo sapiens) (P34972 whole entry): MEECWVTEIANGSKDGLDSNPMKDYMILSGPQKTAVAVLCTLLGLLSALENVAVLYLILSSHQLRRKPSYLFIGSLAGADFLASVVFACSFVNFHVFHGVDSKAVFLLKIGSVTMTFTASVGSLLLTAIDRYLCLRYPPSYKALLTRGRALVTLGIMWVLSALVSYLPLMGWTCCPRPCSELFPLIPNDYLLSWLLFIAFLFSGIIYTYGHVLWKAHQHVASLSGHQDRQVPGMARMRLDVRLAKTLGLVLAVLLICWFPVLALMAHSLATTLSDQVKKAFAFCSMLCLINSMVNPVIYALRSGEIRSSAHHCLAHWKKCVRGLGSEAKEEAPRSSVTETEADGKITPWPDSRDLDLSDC

O=C(Oc1ccc([N+](=O)[O-])cc1)N1CCC(C(O)(c2ccc3c(c2)OCO3)c2ccc3c(c2)OCO3)CC1
inhibition (Mus musculus [1]): inactive
inhibition (Mus musculus [2]): inactive
inhibition (Mus musculus [3]): Dose-dependent effect
Activity (Mus musculus [4]): inactive
inhibition [5]: Active
inhibition (Mus musculus [6]): inactive
inhibition [7]: inactive
IC50 [8]: 4 µM
inhibition (Mus musculus [9]): inactive
inhibition (Mus musculus [10]): inactive
inhibition (Mus musculus [11]): inactive
Activity (Mus musculus [12]): inactive
inhibition (Mus musculus [13]): inactive
inhibition (Mus musculus [14]): inactive
inhibition (Mus musculus [15]): inactive
Activity [16]: inactive
